Key:
[1] = test system: A10; experiment: Percent decrease in fluorescence in a membrane potential assay using the A10 cell line derived from embryonic rat aorta at 1.0 uM; type: functional
Outline: (§1)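 Postconfluent A10 cells (passage ≤20, grown in DMEM/15% FBS) equilibrated ≥15 min at 37 °C in 5 μM DiBAC₄(3) in EBSS with 20 mM HEPES, pH 7.3. Compound added from 1000X DMSO or water stocks. Fluorescence (ex 488, em 525 nm) imaged every 60 s at 37 °C from a field of about 50 cells and normalized between experiments.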

[2] = test system: A10; experiment: Percent decrease in fluorescence in a membrane potential assay using the A10 cell line derived from embryonic rat aorta at 0.1 uM; type: functional; outline: as §1
[3] = test system: A10; experiment: Percent decrease in fluorescence in a membrane potential assay using the A10 cell line derived from embryonic rat aorta at 10.0 uM; type: functional; outline: as §1
[4] = test system: Rattus norvegicus; experiment: Change in mean arterial pressure in anesthetized female rats at a dose of 0.01 mg/kg and a cumulative dose of 0.01 mg/kg; type: functional, Artery
Outline: (§2)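 Fasted female Sprague-Dawley rats, 200–250 g, under iv α-chloralose/urethane/pentobarbital anesthesia. Mean arterial pressure recorded continuously through a femoral artery catheter, after 30 min postsurgical equilibration. Compound given iv in 20% DMA/saline as step doses (initial plus three higher) at 20-min intervals. ΔMAP from pretreatment averaged over 4–5 rats per group; vehicle controls pooled n = 6.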

[5] = test system: Rattus norvegicus; experiment: Change in mean arterial pressure in anesthetized female rats at a dose of 0.10 mg/kg and a cumulative dose of 0.14 mg/kg; type: functional, Artery; outline: as §2
[6] = test system: Rattus norvegicus; experiment: Change in heart rate in beats per minute in anesthetized female rats at a dose of 0.01 mg/kg and a cumulative dose of 0.01 mg/kg; type: functional
Outline: (§3)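 Fasted female Sprague-Dawley rats, 200–250 g, anesthetized iv with α-chloralose 40 mg/kg, urethane 20 mg/kg and pentobarbital 20 mg/kg. Femoral vein cannulated for dosing; heart rate taken by tachograph triggered from the arterial pulse. Rectal temperature kept at 36–38 °C. Drug given iv in 20% DMA/saline as four rising bolus steps 20 min apart. ΔHR from pretreatment is the mean of 4–5 rats.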

[7] = test system: A10; experiment: Percent decrease in fluorescence in a membrane potential assay using the A10 cell line derived from embryonic rat aorta at 0.001 uM; type: functional; outline: as §1
[8] = test system: Rattus norvegicus; experiment: Change in heart rate in beats per minute in anesthetized female rats at a dose of 0.10 mg/kg and a cumulative dose of 0.14 mg/kg; type: functional; outline: as §3
[9] = test system: Rattus norvegicus; experiment: Change in mean arterial pressure in anesthetized female rats at a dose of 0.30 mg/kg and a cumulative dose of 0.44 mg/kg; type: functional, Artery; outline: as §2
[10] = test system: A10; experiment: Percent decrease in fluorescence in a membrane potential assay using the A10 cell line derived from embryonic rat aorta at 0.01 uM; type: functional; outline: as §1
[11] = test system: Rattus norvegicus; experiment: Change in heart rate in beats per minute in anesthetized female rats at a dose of 0.30 mg/kg and a cumulative dose of 0.44 mg/kg; type: functional; outline: as §3
[12] = test system: Rattus norvegicus; experiment: Change in heart rate in beats per minute in anesthetized female rats at a dose of 0.03 mg/kg and a cumulative dose of 0.04 mg/kg; type: functional; outline: as §3
[13] = test system: Rattus norvegicus; experiment: Change in mean arterial pressure in anesthetized female rats at a dose of 0.03 mg/kg and a cumulative dose of 0.04 mg/kg; type: functional, Artery; outline: as §2
[14] = test system: Rattus norvegicus; experiment: Change in heart rate in beats per minute in anesthetized female rats at a dose of 0.010 mg/kg and a cumulative dose of 0.014 mg/kg; type: functional; outline: as §3
[15] = test system: Rattus norvegicus; experiment: Change in heart rate in beats per minute in anesthetized female rats at a dose of 0.030 mg/kg and a cumulative dose of 0.044 mg/kg; type: functional; outline: as §3
[16] = test system: Rattus norvegicus; experiment: Change in mean arterial pressure in anesthetized female rats at a dose of 0.030 mg/kg and a cumulative dose of 0.044 mg/kg; type: functional, Artery; outline: as §2
[17] = test system: Rattus norvegicus; experiment: Change in mean arterial pressure in anesthetized female rats at a dose of 0.003 mg/kg and a cumulative dose of 0.004 mg/kg; type: functional, Artery; outline: as §2
[18] = test system: Rattus norvegicus; experiment: Change in heart rate in beats per minute in anesthetized female rats at a dose of 0.003 mg/kg and a cumulative dose of 0.004 mg/kg; type: functional; outline: as §3
[19] = test system: Rattus norvegicus; experiment: Change in mean arterial pressure in anesthetized female rats at a dose of 0.001 mg/kg and a cumulative dose of 0.001 mg/kg; type: functional, Artery; outline: as §2
[20] = test system: Rattus norvegicus; experiment: Change in heart rate in beats per minute in anesthetized female rats at a dose of 0.001 mg/kg and a cumulative dose of 0.001 mg/kg; type: functional; outline: as §3
[21] = test system: Rattus norvegicus; experiment: Change in mean arterial pressure in anesthetized female rats at a dose of 0.010 mg/kg and a cumulative dose of 0.014 mg/kg; type: functional, Artery; outline: as §2

CCCNC1=NC(=O)C2(CC(C)(C)Oc3ccc(F)cc32)N1 (stereo unspecified)
Decrease [1]: 17%
Decrease [2]: 10%

CSC1=NC(=O)C2(CC(C)(C)Oc3ccc(F)cc32)N1 (stereo unspecified)
Decrease [1]: 9%
Decrease [3]: 27%

CCSC1=NC(=O)C2(CC(C)(C)Oc3ccc(Br)cc32)N1 (stereo unspecified)
Delta MAP [4]: -2.5 mmHg
Delta MAP [5]: -21.5 mmHg
Delta HR [6]: 15.5 beats min-1
Decrease [7]: 7%
Delta HR [8]: 16.5 beats min-1
Delta MAP [9]: -25 mmHg
Decrease [2]: 18%
Decrease [10]: 11%
Delta HR [11]: 17.5 beats min-1
Delta HR [12]: 29 beats min-1
Delta MAP [13]: -16.3 mmHg

CCCNC1=NC(=O)C2(CC(C)(C)Oc3ccc(C#N)cc32)N1 (stereo unspecified)
Delta MAP [4]: -23.6 mmHg
Delta MAP [5]: -66.2 mmHg
Delta HR [6]: 13.8 beats min-1
Delta HR [8]: 29.8 beats min-1
Decrease [1]: 27%
Delta MAP [9]: -70 mmHg
Decrease [2]: 21%
Decrease [10]: <5%
Delta HR [11]: 39.2 beats min-1
Delta HR [12]: 19.2 beats min-1
Delta MAP [13]: -50.8 mmHg

CCNC1=NC(=O)C2(CC(C)(C)Oc3ccc([N+](=O)[O-])cc32)N1 (stereo unspecified)
Decrease [7]: 9%
Decrease [2]: 28%
Decrease [10]: 13%

CC(C)NC1=NC(=O)C2(CC(C)(C)Oc3ccc(Br)cc32)N1 (stereo unspecified)
Decrease [1]: 22%
Decrease [2]: 5%

CC(C)NC1=NC(=O)C2(CC(C)(C)Oc3ccc(F)cc32)N1 (stereo unspecified)
Decrease [1]: 5%
Decrease [3]: 22%

CSC1=NC(=O)C2(CC(C)(C)Oc3ccc([N+](=O)[O-])cc32)N1 (stereo unspecified)
Decrease [1]: 16%
Decrease [2]: 11%
Decrease [10]: 8%

CCCSC1=NC(=O)C2(CC(C)(C)Oc3ccc(C#N)cc32)N1 (stereo unspecified)
Decrease [1]: 17%
Decrease [2]: <5%

CCCSC1=NC(=O)C2(CC(C)(C)Oc3ccc(Br)cc32)N1 (stereo unspecified)
Decrease [1]: 15%
Decrease [2]: 6%

CSC1=NC(=O)C2(CC(C)(C)Oc3ccc(Br)cc32)N1 (stereo unspecified)
Decrease [1]: 27%
Decrease [2]: 6%

CSC1=NC(=O)C2(CC(C)(C)Oc3ccccc32)N1 (stereo unspecified)
Decrease [3]: <5%

CNC1=NC(=O)C2(CC(C)(C)Oc3ccc(F)cc32)N1 (stereo unspecified)
Decrease [1]: 11%
Decrease [3]: 14%

CCNC1=NC(=O)C2(CC(C)(C)Oc3ccc(C#N)cc32)N1 (stereo unspecified)
Decrease [1]: 25%
Decrease [2]: 8%

CC1(C)Oc2ccc(C#N)cc2C(N2CCCC2=O)C1O (stereo unspecified) [CROMAKALIM]
Delta MAP [4]: -14.7 mmHg
Delta MAP [5]: -36.1 mmHg
Delta HR [6]: 33.8 beats min-1
Delta HR [8]: 65.6 beats min-1
Decrease [1]: 22%
Delta MAP [9]: -52.7 mmHg
Decrease [2]: <5%
Delta HR [11]: 63 beats min-1
Delta HR [12]: 53.4 beats min-1
Delta MAP [13]: -22.6 mmHg

CCCNC1=NC(=O)C2(CC(C)(C)Oc3ccccc32)N1 (stereo unspecified)
Decrease [1]: 7%

CCOC1=NC(=O)C2(CC(C)(C)Oc3ccc(F)cc32)N1 (stereo unspecified)
Decrease [1]: <5%
Decrease [3]: 13%

CNC1=NC(=O)C2(CC(C)(C)Oc3ccc([N+](=O)[O-])cc32)N1 (stereo unspecified)
Decrease [7]: <5%
Decrease [2]: 38%
Decrease [10]: 15%

CC(C)NC1=NC(=O)C2(CC(C)(C)Oc3ccc(C#N)cc32)N1 (stereo unspecified)
Decrease [1]: 10%
Decrease [2]: <5%

CC(C)NC1=NC(=O)C2(CC(C)(C)Oc3ccccc32)N1 (stereo unspecified)
Decrease [3]: 13%

CNC1=NC(=O)C2(CC(C)(C)Oc3ccc(Br)cc32)N1 (stereo unspecified)
Decrease [1]: 17%
Decrease [2]: 22%

CCCNC1=NC(=O)C2(CC(C)(C)Oc3ccc(Br)cc32)N1 (stereo unspecified)
Delta MAP [4]: -25.6 mmHg
Delta MAP [5]: -70.1 mmHg
Delta HR [6]: 44.9 beats min-1
Delta HR [8]: 46.3 beats min-1
Delta MAP [9]: -70.6 mmHg
Decrease [2]: 28%
Decrease [10]: 12%
Delta HR [11]: 92.8 beats min-1
Delta HR [12]: 25.6 beats min-1
Delta MAP [13]: -56.7 mmHg

CCOC1=NC(=O)C2(CC(C)(C)Oc3ccc(Br)cc32)N1 (stereo unspecified)
Decrease [1]: 20%
Decrease [2]: 5%

CCOC1=NC(=O)C2(CC(C)(C)Oc3ccccc32)N1 (stereo unspecified)
Decrease [3]: <5%

CC(C)(C)CNC1=NC(=O)C2(CC(C)(C)Oc3ccccc32)N1 (stereo unspecified)
Decrease [3]: 7%

CCCNC1=NC(=O)C2(CC(C)(C)Oc3ccc([N+](=O)[O-])cc32)N1 (stereo unspecified)
Delta HR [14]: 3.8 beats min-1
Delta HR [15]: 31.8 beats min-1
Delta MAP [16]: -72 mmHg
Delta MAP [17]: -51.3 mmHg
Decrease [7]: 8%
Delta HR [18]: 3.3 beats min-1
Decrease [2]: 28%
Delta MAP [19]: -19.8 mmHg
Decrease [10]: 19%
Delta HR [20]: 6.8 beats min-1
Delta MAP [21]: -66 mmHg

CSC1=NC(=O)C2(CC(C)(C)Oc3ccc(C#N)cc32)N1 (stereo unspecified)
Decrease [1]: 5%
Decrease [3]: 25%

CCSC1=NC(=O)C2(CC(C)(C)Oc3ccc(C#N)cc32)N1 (stereo unspecified)
Decrease [1]: 6%
Decrease [3]: 24%

CCNC1=NC(=O)C2(CC(C)(C)Oc3ccc(F)cc32)N1 (stereo unspecified)
Delta MAP [4]: -7.1 mmHg
Delta MAP [5]: -28 mmHg
Delta HR [6]: -0.4 beats min-1
Delta HR [8]: 38 beats min-1
Decrease [1]: 24%
Delta MAP [9]: -44.6 mmHg
Decrease [2]: 19%
Delta HR [11]: 45.6 beats min-1
Delta HR [12]: 1.7 beats min-1
Delta MAP [13]: -10.7 mmHg

CCNC1=NC(=O)C2(CC(C)(C)Oc3ccc(Br)cc32)N1 (stereo unspecified)
Decrease [1]: 19%
Decrease [2]: 26%

CNC1=NC(=O)C2(CC(C)(C)Oc3ccc(C#N)cc32)N1 (stereo unspecified)
Decrease [1]: 19%
Decrease [2]: <5%
